Compound activity as filed in PubChem.
SENP7 inh: SENP7 protease inhibitors, primary screen, biochemical, luminescence, uHTS | inhibition, % at 5 µM | 330,000 tested, 1.5% active | recombinant SENP7, Z-RLRGG-aminoluciferin luminescence, 40 min | Sentrin-specific protease 7 (Homo sapiens), Q9BQF6;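 active = inhibition above about 50% at the single test dose, limit read from the data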;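 note: plate controls were DMSO with enzyme for no effect and no enzyme buffer wells for full effect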
SENP1 FRET inh: human SENP1 catalytic domain inhibitors, primary screen, biochemical, FRET, uHTS; AID 624204, 2012; Sentrin-specific protease 1 (Homo sapiens), Q9P0U3; 360,000 tested, 0.21% active; recombinant SENP1 catalytic domain, CyPet-SUMO1-YPet FRET cleavage; inhibition, % at 10 µM;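 active = inhibition at least 30% at 10 µM, raw YFP signal under a set limit, fluorescence ratio 0.5 to 1.5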;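 note: 0% = enzyme with DMSO and 100% = no enzyme wells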
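Assay system – human recombinant His6-tagged SENP1 catalytic domain enzyme · Input – SENP1 enzyme, 20 pM final · Buffer or medium – Tris pH 8 buffer plus EDTA, NaCl, BME, BSA, NP40, catalase · Schedule – 50 min reaction at room temperature · Technique – FRET read of cyan and yellow fluorescence · Control set – no-enzyme wells low, DMSO-plus-enzyme wells high control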
SENP6 block: SENP6 protease inhibitors, primary screen, biochemical, luminescence, uHTS. Sentrin-specific protease 6 (Homo sapiens), Q9GZR1. Recombinant SENP6 catalytic domain, aminoluciferin luminescence. inhibition, % at 10 µM. 330,000 tested, 1.8% active;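 active = inhibition above about 50% at the single tested dose, limit read from the data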;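 note: plate controls were DMSO wells with enzyme for no effect and DMSO wells lacking enzyme for full effect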
Target sequence (Q9GZR1 628-1112 limits assumed): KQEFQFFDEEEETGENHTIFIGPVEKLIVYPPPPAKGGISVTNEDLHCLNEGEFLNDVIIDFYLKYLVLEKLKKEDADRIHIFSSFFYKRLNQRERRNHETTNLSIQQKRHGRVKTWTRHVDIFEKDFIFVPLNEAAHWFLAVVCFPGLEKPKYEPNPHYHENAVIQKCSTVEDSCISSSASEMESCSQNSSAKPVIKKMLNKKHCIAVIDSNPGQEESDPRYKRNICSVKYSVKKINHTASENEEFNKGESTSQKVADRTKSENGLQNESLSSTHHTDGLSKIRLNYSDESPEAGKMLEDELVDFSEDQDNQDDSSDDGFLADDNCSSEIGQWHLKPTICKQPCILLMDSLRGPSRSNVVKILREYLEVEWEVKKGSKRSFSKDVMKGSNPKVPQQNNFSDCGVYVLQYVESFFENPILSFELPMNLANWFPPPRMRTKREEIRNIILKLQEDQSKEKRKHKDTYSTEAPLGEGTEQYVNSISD
SENP8 block-1: human SENP8 protease inhibitors, primary screen, biochemical, fluorescence, Nedd8 protein substrate, uHTS. recombinant SENP8. 360,000 tested, 0.64% active. AID 602440, 2012. Sentrin-specific protease 8 (Homo sapiens), Q96LD8. inhibition, % at 20 µM; in the data active = inhibition mostly above about 40%, no sharp cut-off; inactive = mostly below about 27%
SENP8 block-2: SENP8 protease inhibitors, primary screen, biochemical, luminescence; Sentrin-specific protease 8 (Homo sapiens), Q96LD8; purified SENP8, Z-RLRGG-aminoluciferin cleavage; inhibition, % at 10 µM; 330,000 tested, 1.2% active; AID 2540, 2010; in the data active = inhibition above about 50%
Platelet DG rel: inhibitors of platelet dense granule secretion, primary screen, cell-based, MLPCN, human platelets. human platelet-rich plasma, SFLLRN dense granule ATP release, luminescence. inhibition, %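 (compounds screened at 7.5 µM in platelet-rich plasma)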. 300,000 tested, 0.22% active;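 active = mean replicate score, as percent of positive control, at or above 50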
* = called active by the depositor; · = no result given. A selection: hits, their analogues and other compounds. The true share with any hit is near 2.6%.

SMILES	SENP7 inh	SENP1 FRET inh	SENP6 block	SENP8 block-1	SENP8 block-2	Platelet DG rel
CC(=O)c1ccc(NC(=O)CSc2nnc(-c3ccco3)c(-c3ccco3)n2)cc1	17	15	2	45*	9	2
CCC(Oc1ccccc1)C(=O)NC1C(=O)N2C1SC(C)(C)C2C(=O)O (stereo unspecified)	61*	2	19	15	-1	2
CC1=NN(C(C#N)c2ccccc2O)C(C)(C)C1 (stereo unspecified)	2	1	9	43*	-7	-6
O=C(O)C(Cc1ccccc1)N1C(=O)/C(=C/c2cccs2)SC1=S (stereo unspecified)	11	-3	-7	41*	2	·
Cc1ccc(NC(=O)COC(=O)c2c(C)nn(-c3ccccc3)c2C)cc1	5	-3	4	2	-4	·
Cn1c(=N)n(CC(=O)c2ccc(Br)cc2)c2ccccc21	-5	2	31	14	1	-2
COc1ccc(CC(N)c2csc(NC(=O)c3cc(C(C)(C)C)nn3Cc3ccccc3)n2)cc1 (stereo unspecified)	·	-32	·	-53	·	·
Cc1cc(O)c(C=O)c2c1C(=O)Oc1c(CO)c(O)c3c(c1O2)C(O)OC3=O (stereo unspecified)	-5	30*	-156	25	5	·
Cn1c(=O)c2c(nc(SCCN3CCOCC3)n2Cc2ccccc2Cl)n(C)c1=O	6	2	4	7	5	63*
O=C(O)CSc1ccc(NC(=O)Nc2ccccc2F)cc1	98*	3	-5	15	95*	28
CN(C(=O)CC1C(=O)NCCN1Cc1cccc(C(F)(F)F)c1)C1CCOCC1 (stereo unspecified)	-10	-23	-2	-163	-3	0
Cc1cc(N=Nc2ccc(Cl)cc2)cc(CN2CCOCC2)c1O	-8	3	-8	19	-13	-1
N/N=C(\Cc1cscn1)c1ccc(O)cc1O	-4	15	21	10	-1	57*
CCOC(=O)[C@]12CCCC=C1N(CCc1ccc(OC)c(OC)c1)C(=O)[C@H](CC(=O)NCCCCc1ccccc1)C2	·	1	·	10	·	·
Nc1ccc(N2CCCCC2)c(Cl)c1	10	4	-5	4	-2	2
COc1cc(/C=N/NC(N)=O)ccc1OCC(=O)Nc1ccc(C)c(C)c1	3	4	-13	12	-6	56*
Nc1cccc(C(=O)OCC(=O)Nc2cccc3c2C(=O)c2ccccc2C3=O)c1	3	33*	-13	30	-8	-1
O=C(C[C@H]1C[C@H](C(=O)N2CCCCC2)[C@@]2(CCc3ccccc3)c3[nH]c4ccc(Cl)cc4c3CCN2C1=O)NCCN1CCOCC1	-7	2	·	-3	·	·
Cc1ccc(/C=N/NC(=O)c2nn(C)cc2Cl)cc1	29	1	29	10	15	53*
CC(C)(C)c1nnc2sc(SCCN3C(=O)c4ccccc4C3=O)nn2c1=O	6	0	-9	20	1	-4
C(=C\c1ccccc1)/C=N/N1CCN(Cc2ccccc2)CC1	-1	1	-22	22	-4	12
CCOc1ccc2nc3cc(NCc4ccc(OC)cc4)ccc3c(N)c2c1	41	-25	51*	-298	37	3
COc1ccc(CNC(=S)Nc2cccc(OC)c2)cc1	13	-1	5	16	0	1
OC1c2c(F)cccc2N=C2CCCCN21 (stereo unspecified)	·	-4	·	-393	·	·
Cc1ccc(NC(=O)Cn2cccc2)c(Br)c1	10	1	-14	13	-1	2
SMILES	SENP7 inh	SENP1 FRET inh	SENP6 block	SENP8 block-1	SENP8 block-2	Platelet DG rel
O=C(Nc1ccc(Br)cn1)c1ccc(Cl)s1	54*	2	61*	8	42	-8
O=C(CC[C@H]1O[C@@H](n2cnc3c(NC(=O)c4ccccc4)ncnc32)[C@H](O)[C@@H]1O)NCCCN1CCOCC1	·	1	·	14	·	·
Nc1ccc(N2CCN(C(=O)c3cccs3)CC2)cc1	-4	26	-3	50*	-8	-1
CCCCCCn1cc(CN2CC(N(C)CC)CS2(=O)=O)nn1 (stereo unspecified)	·	1	·	4	·	·
C[C@H]1CN([C@@H](C)CO)S(=O)(=O)c2ccc(Br)cc2O[C@@H]1CN(C)C(=O)CCN1CCCCC1	·	-2	·	0	·	·
c1ccc(NCc2nc3ccccc3n2CCOc2ccccc2)cc1	33	1	66*	11	48	9
O=C1NNC(c2ccccc2)=N/C1=C\c1ccccc1Cl	·	2	·	117*	·	·
N=C1/C(=C\c2ccc(-c3cccc(C(=O)O)c3)o2)C(=O)N=C2SC=C(c3ccccc3)N12	-3	-34	79*	-80	46	-5
OCC[C@@H]1NCc2cc(CO)cc(-c3ccccc3)c21	·	-2	·	4	·	·
Cn1nc(-c2ccc(Cl)cc2)nc2c(=O)n(C)c(=O)nc1-2	98*	·	98*	·	98*	8
O=C(Nc1ccccc1)Nc1cccc2ccccc12	24	4	23	-57	5	2
CC1CN(CC(O)c2ccc(Br)cc2)CCO1 (stereo unspecified)	·	1	·	6	·	·
CN1C(=O)/C(=C/c2ccc(O)c([N+](=O)[O-])c2)N(C)C1=S	83*	1	91*	26	87*	9
COc1cc2c(cc1OC)C1=C(C#N)CN(CC(=O)O)CN1CC2	9	-84	-2	-319	8	52*
CSCCC(c1nc2ccccc2[nH]1)n1c(-c2ccc3ncccc3c2)nc2ccccc21 (stereo unspecified)	·	1	·	-335	·	·
COc1cc(CNCCNC(=O)c2nonc2N)ccc1OCc1ccc(Cl)cc1	-8	1	0	-2	-15	-1
NC(=O)NC[C@@H]1CC[C@@H](Cc2ccc(-c3ccccc3)cc2)O1	14	1	·	1	·	·
COc1ccc(-c2nnc(-c3cc(OC)c(OC)c(OC)c3)o2)cc1OC	0	0	5	-417	15	66*
CC(=O)N(Cc1ccc(F)cc1)C1=C(NCCc2ccccc2)C(=O)c2ccccc2C1=O	30	-3	48	76*	31	2
CCOC(=O)C1(Cc2cccc(OC)c2)CCN(CC=C(C)C)CC1	2	0	-27	26	-11	57*
